Columns and labels:
[1] = target: T1, 3-hydroxy-3-methylglutaryl-coenzyme A reductase (Rattus norvegicus) (UniProt P51639); assay: The compound was tested for the relative potency with respect to standard compound BMY-21950
T1 sequence (whole entry): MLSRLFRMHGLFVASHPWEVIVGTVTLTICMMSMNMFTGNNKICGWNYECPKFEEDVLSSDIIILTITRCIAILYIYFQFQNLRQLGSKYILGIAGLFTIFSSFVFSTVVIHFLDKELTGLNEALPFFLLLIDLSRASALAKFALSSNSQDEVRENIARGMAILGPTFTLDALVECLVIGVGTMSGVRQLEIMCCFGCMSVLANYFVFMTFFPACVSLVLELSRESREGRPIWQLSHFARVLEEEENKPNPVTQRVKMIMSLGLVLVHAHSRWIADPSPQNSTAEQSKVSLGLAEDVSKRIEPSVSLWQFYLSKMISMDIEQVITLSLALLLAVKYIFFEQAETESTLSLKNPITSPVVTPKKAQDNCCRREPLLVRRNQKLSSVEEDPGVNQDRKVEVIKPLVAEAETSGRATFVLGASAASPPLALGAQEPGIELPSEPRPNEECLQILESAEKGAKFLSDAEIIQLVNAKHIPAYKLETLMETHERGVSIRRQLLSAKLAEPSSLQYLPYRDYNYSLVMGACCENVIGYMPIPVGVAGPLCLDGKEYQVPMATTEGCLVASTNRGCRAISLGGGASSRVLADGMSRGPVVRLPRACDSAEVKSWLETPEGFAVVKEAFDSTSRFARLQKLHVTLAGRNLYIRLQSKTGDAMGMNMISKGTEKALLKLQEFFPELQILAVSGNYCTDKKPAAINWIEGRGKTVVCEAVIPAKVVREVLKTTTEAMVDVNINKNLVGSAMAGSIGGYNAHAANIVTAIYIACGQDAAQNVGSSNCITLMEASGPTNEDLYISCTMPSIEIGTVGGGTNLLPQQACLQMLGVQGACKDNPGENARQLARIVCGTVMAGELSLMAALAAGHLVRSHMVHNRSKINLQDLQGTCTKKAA

[2] = target: T2, 3-hydroxy-3-methylglutaryl-coenzyme A reductase (Rattus norvegicus, UniProt P51639); assay: In vitro inhibitory activity was measured against rat liver HMG-CoA reductase
T2 sequence (P51639 whole entry): T1 sequence (whole entry)
Summary of the method: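 Enzyme: intact, fully activated rat liver microsomal HMG-CoA reductase, 50–100 μg protein in buffer A (50 mM imidazole HCl, 250 mM NaCl, 1 mM EDTA, 1 mM EGTA, 5 mM DTT, pH 7.2). Preincubated with inhibitor for 10 min at 37 °C. d,l-[3-14C]HMG-CoA (0.33 mM) and NADPH (3.0 mM) then added. [14C]mevalonate formation measured. IC50 from linear regression of % inhibition vs log concentration, ≥4 dilutions in duplicate.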

Rattus norvegicus [3] = organism: Rattus norvegicus; assay: In vitro inhibitory potency for cholesterol synthesis was measured in rat ileum; type: functional
Bos taurus = organism: Bos taurus; assay: In vitro inhibitory potency for cholesterol synthesis was measured in bovine lens epithelial cell cultures
[4] = target: T2, 3-hydroxy-3-methylglutaryl-coenzyme A reductase; assay: (§1) In vitro inhibitory activity was measured against rat liver HMG-CoA reductase using [2-14C]-acetate incorporation
Summary of the method: (§2)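 Parenchymal hepatocytes from chow-fed male Wistar rats (180–280 g), collagenase-perfused, viability >95%. Cells held at 100 mg wet weight/2.0 mL in MEM with bicarbonate/HEPES, pH 7.4, 2% BSA, under 95% O2/5% CO2. Preincubated with inhibitor for 15 min, with DMSO at 0.5% final for lactones. [2-14C]acetate then added for 60 min at 37 °C. 14C in 3β-hydroxysterols counted. IC50 by regression from ≥4 concentrations; mean of n experiments.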

Rattus norvegicus [5] = organism: Rattus norvegicus; assay: In vitro inhibitory potency for cholesterol synthesis was measured in rat adrenals; type: functional, Adrenal gland
Rattus norvegicus [6] = organism: Rattus norvegicus; assay: In vitro inhibitory potency for cholesterol synthesis was measured in rat testes; type: functional, Testis
Summary of the method: (§3)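 Rat spleen and testes cell dispersions, prepared nonenzymatically. Na-salt inhibitors were preincubated with cells for 15 min under the hepatocyte conditions. [14C]acetate (45–55 μCi per μmol, 5 μCi per mL) was then incorporated for 60 min. Sterol IC50 is reported as a ratio to the IC50 in rat hepatocytes.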

Rattus norvegicus [7] = organism: Rattus norvegicus; assay: In vitro inhibitory potency for cholesterol synthesis was measured in rat spleen; type: functional; summary of the method: as §3
[8] = target: T2, 3-hydroxy-3-methylglutaryl-coenzyme A reductase; assay: as §1; remark: listed apart in the source
Summary of the method: as §2, with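 “counted.” for “counted. IC50 by regression from ≥4 concentrations; mean of n experiments.”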

Relative potency [1]	IC50 [2]	SMILES	also measured
9.1e-05	200000 nM	CCn1nnc(C(/C=C/[C@@H](O)C[C@@H](O)CC(=O)O)=C(c2ccc(F)cc2)c2ccc(F)cc2)n1	
0.0033	5700 nM	Cn1nnnc1C(C=C=C[C@@H](O)C[C@@H](O)CC(=O)O)=C(c1ccc(F)cc1)c1ccc(F)cc1	
< 6e-05	> 300000 nM	CC(C)n1nnc(C(/C=C/[C@@H](O)C[C@@H](O)CC(=O)O)=C(c2ccc(F)cc2)c2ccc(F)cc2)n1	
	3700 nM	CC(C)(C)n1nnc(C(/C=C/[C@@H](O)C[C@@H](O)CC(=O)O)=C(c2ccc(F)cc2)c2ccc(F)cc2)n1 (stereo in doubt; 47) [listing 1 of 2 here]	
	43 nM	Cn1nnnc1C(/C=C/[C@@H](O)C[C@@H](O)CC(=O)[O-])=C(c1ccc(F)cc1)c1ccc(F)cc1.[Na+] (stereo in doubt; 3a)	IC50 ratio (Rattus norvegicus [3]): 129; IC50 ratio (Bos taurus): 144; IC50 [4]: 21 nM; IC50 ratio (Rattus norvegicus [5]): 76; IC50 ratio (Rattus norvegicus [6]): 86; IC50 ratio (Rattus norvegicus [7]): 149
0.00015	130000 nM	CC(C)n1nnnc1C(C=C=C[C@@H](O)C[C@@H](O)CC(=O)O)=C(c1ccc(F)cc1)c1ccc(F)cc1	
	> 300000 nM	Cn1nnnc1C(/C=C/[C@@H](O)C[C@@H](O)CC(=O)O)=C(c1ccc(F)cc1)c1ccc(F)cc1 (stereo in doubt; 48)	
	19 nM	CC(C)(C)n1nnc(C(/C=C/[C@@H](O)C[C@@H](O)CC(=O)O)=C(c2ccc(F)cc2)c2ccc(F)cc2)n1 (stereo in doubt; 49) [listing 1 of 2 here]	
0.0024	7900 nM	CC(/C=C/[C@@H](O)C[C@@H](O)CC(=O)O)=C(c1ccc(F)cc1)c1ccc(F)cc1	
0.0014	14000 nM	CC(C)n1nnnc1C(/C=C/[C@@H](O)C[C@@H](O)CC(=O)O)=C(c1ccc(F)cc1)c1ccc(F)cc1	
0.00063	30000 nM	Cn1nnc(C(/C=C/[C@@H](O)C[C@@H](O)CC(=O)O)=C(c2ccc(F)cc2)c2ccc(F)cc2)n1	
0.43		Cn1nnnc1C(/C=C/[C@@H](O)C[C@@H](O)CC(=O)O)=C(c1ccc(F)cc1)c1ccc(F)cc1 (stereo in doubt; 3a)	
0.0024	8000 nM	N#CC(/C=C/[C@@H](O)C[C@@H](O)CC(=O)O)=C(c1ccc(F)cc1)c1ccc(F)cc1	
1		CC(C)(C)n1nnc(C(/C=C/[C@@H](O)C[C@@H](O)CC(=O)O)=C(c2ccc(F)cc2)c2ccc(F)cc2)n1 (stereo in doubt; 49) [listing 2 of 2 here]	
0.005		CC(C)(C)n1nnc(C(/C=C/[C@@H](O)C[C@@H](O)CC(=O)O)=C(c2ccc(F)cc2)c2ccc(F)cc2)n1 (stereo in doubt; 47) [listing 2 of 2 here]	
0.017	1100 nM	CCn1nnnc1C(/C=C/[C@@H](O)C[C@@H](O)CC(=O)O)=C(c1ccc(F)cc1)c1ccc(F)cc1	
0.095	230 nM	CC(C)C(/C=C/[C@@H](O)C[C@@H](O)CC(=O)O)=C(c1ccc(F)cc1)c1ccc(F)cc1	

Continued, compound first:

SMILES	Relative potency [1]	IC50 [2]	also measured
Cc1cc(F)ccc1C(=C(/C=C/[C@@H](O)C[C@@H](O)CC(=O)O)c1nnnn1C)c1ccc(F)cc1C	0.67	29 nM	
Cn1nnnc1C(/C=C/[C@@H](O)C[C@@H](O)CC(=O)O)=C(c1ccccc1)c1ccccc1	0.1	190 nM	
Cc1ccc(C(=C(/C=C/[C@@H](O)C[C@@H](O)CC(=O)O)c2nnnn2C)c2ccc(C)cc2F)c(F)c1	0.032	580 nM	
Cc1ccc(C(=C(/C=C/[C@@H](O)C[C@@H](O)CC(=O)O)c2nnnn2C)c2ccc(C)cc2C)c(C)c1	0.012	1600 nM	
COc1ccc(C(=C(/C=C/[C@@H](O)C[C@@H](O)CC(=O)O)c2nnnn2C)c2ccc(OC)cc2)cc1	0.014	1400 nM	
O=C(O)C[C@H](O)C[C@H](O)/C=C/C(=C(c1ccc(F)cc1)c1ccc(F)cc1)C1N=NN=N1	0.0058	330 nM	
Cc1ccc(C(=C(/C=C/[C@@H](O)C[C@@H](O)CC(=O)O)c2nnnn2C)c2ccc(C)cc2)cc1	0.015	1300 nM	
Cn1nnnc1C(/C=C/[C@@H]1C[C@@H](O)CC(=O)O1)=C(c1ccc(F)cc1)c1ccc(F)cc1			IC50 [8]: 24 nM
CC[C@H](C)C(=O)O[C@H]1C[C@@H](C)C=C2C=C[C@H](C)[C@H](CC[C@@H]3C[C@@H](O)CC(=O)O3)[C@H]21 [LOVASTATIN]	0.71	27 nM	IC50 ratio (Rattus norvegicus [3]): 1.2; IC50 ratio (Bos taurus): 1.6; IC50 ratio (Rattus norvegicus [5]): 1; IC50 ratio (Rattus norvegicus [6]): 1.3; IC50 ratio (Rattus norvegicus [7]): 1.2; IC50 [8]: 32 nM
Cn1nnnc1C(/C=C/[C@@H](O)C[C@@H](O)CC(=O)O)=C(\c1ccccc1)c1ccc(F)cc1	0.43	44 nM	
Cc1cc(C(=C(/C=C/[C@@H](O)C[C@@H](O)CC(=O)O)c2nnnn2C)c2ccc(F)c(C)c2)ccc1F	0.12	160 nM	

Source: ChEMBL document CHEMBL1125005, “Synthesis, biological profile, and quantitative structure-activity relationship of a series of novel 3-hydroxy-3-methylglutaryl coenzyme A reductase inhibitors” (J Med Chem, 1990)
